Measurements of several laboratories.
Protocols differ between the studies behind these lines.
Target: Inhibitor of nuclear factor kappa-B kinase subunit epsilon (IKBKE, Homo sapiens, UniProt Q14164)
Read-out: enzyme activity
One construct used (Q14164 1-716): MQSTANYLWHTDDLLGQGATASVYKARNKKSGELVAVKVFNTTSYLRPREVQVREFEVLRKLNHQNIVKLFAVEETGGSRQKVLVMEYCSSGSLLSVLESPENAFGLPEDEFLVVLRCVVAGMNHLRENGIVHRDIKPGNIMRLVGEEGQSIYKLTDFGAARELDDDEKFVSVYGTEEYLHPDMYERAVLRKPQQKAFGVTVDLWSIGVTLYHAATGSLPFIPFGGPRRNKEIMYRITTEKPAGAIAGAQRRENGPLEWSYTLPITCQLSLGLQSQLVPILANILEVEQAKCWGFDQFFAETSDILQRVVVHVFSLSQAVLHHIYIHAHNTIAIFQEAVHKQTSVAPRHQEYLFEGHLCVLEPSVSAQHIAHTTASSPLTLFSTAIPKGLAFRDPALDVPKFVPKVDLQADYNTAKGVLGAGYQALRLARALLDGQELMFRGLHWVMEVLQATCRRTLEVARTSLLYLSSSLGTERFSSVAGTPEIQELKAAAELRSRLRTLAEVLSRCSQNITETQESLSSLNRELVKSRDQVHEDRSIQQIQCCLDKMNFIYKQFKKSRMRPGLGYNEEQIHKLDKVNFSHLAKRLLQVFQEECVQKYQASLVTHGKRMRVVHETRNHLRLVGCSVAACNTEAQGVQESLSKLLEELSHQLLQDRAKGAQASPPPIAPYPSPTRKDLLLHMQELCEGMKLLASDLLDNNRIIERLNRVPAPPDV

Structure (SMILES)	mode	technique	concentration	remaining activity [%]
FC(F)c1nc2ccccc2n1-c1nc(N2CCOCC2)nc(N2CCOCC2)n1	inhibitor	–	10 µM	84
O=C(Nc1cnn(-c2csc(C(=O)NC3COC3)c2)c1)Nc1ccccc1Cl	inhibitor	–	5 µM	110
NS(=O)(=O)c1ccc(CNc2nc(Nc3cccc(NC(=O)N4CCCC4)c3)ncc2Br)cc1	inhibitor	radiometric	1 µM	35
CCN(CC)CCNC(=O)c1c(C)[nH]c(/C=C2\C(=O)Nc3ccc(Cl)cc32)c1C	inhibitor	–	0.5 µM	29.4
Oc1cccc(-c2nc(N3CCOCC3)c3oc4ncccc4c3n2)c1	inhibitor	–	10 µM	85
NS(=O)(=O)c1ccc(CNc2ccnc(Nc3cccc(CN4CCOCC4)c3)n2)cc1	inhibitor	radiometric	1 µM	78
CC(C)(O)[C@H]1CC[C@H](Nc2ccc3ncc(-c4cccc(C(F)(F)F)c4)n3n2)CC1	inhibitor	–	1 µM	90.2
Cc1nn(CC(F)(F)F)cc1Nc1ncc(Br)c(NCCc2cnc[nH]2)n1	inhibitor	radiometric	1 µM	55
Cc1ccc(C(=O)Nc2ccc(CN3CCN(C)CC3)c(C(F)(F)F)c2)cc1C#Cc1cnc2cccnn12	inhibitor	–	23.5 nM	99
Clc1ccc(Nc2nnc(Cc3ccncc3)c3ccccc23)cc1	–	–	0.5 µM	95.7
c1cc(CN2CCOCC2)cc(Nc2ncc(C3CC3)c(NCCc3c[nH]cn3)n2)c1	inhibitor	radiometric	1 µM	55
CC(C)(C)c1nc2c(s1)c1nc(N)ncc1c1ccc(NS(=O)(=O)c3c(F)cccc3F)c(F)c12	inhibitor	radiometric	1 µM	90
COc1cc(Nc2cnc(C#N)c(O[C@H](C)CN(C)C)n2)ncc1-c1cnn(C)c1	inhibitor	radiometric	1 µM	78
Cc1cnc(NC2CCOCC2)nc1-n1cnc(C(=O)NC(CN)c2cc(F)cc(Cl)c2)c1 (stereo not drawn)	inhibitor	radiometric	1 µM	64
O=C1NC(=O)c2cc(Nc3ccc(F)cc3)c(Nc3ccc(F)cc3)cc21	inhibitor	–	0.5 µM	100
